One may read the inhibition as the drop in the measured response relative to a control, in per cent. One may read the solubility as how much of the substance goes into solution per volume. The low end stands for little dissolved substance, the high end for much dissolved substance. Usually pIC50 stands for the negative decadic logarithm of the IC50, by convention in mol/L.

The record followed here is ChEMBL document CHEMBL1944602, “Synthesis and biological characterisation of sirtuin inhibitors based on the tenovins” (Bioorg Med Chem, 2012).

pIC50: −log10 of the molar value. In brackets after ≈: the same amount, converted by molar mass. Activity calls are given as the source filed them. No cut-off for these calls is given here. Where only a bound is given, the exact number is not on record here.

In data set [1] the target is T1, NAD-dependent protein deacetylase sirtuin-1 (Homo sapiens) (UniProt Q96EB6).
T1 sequence (whole entry): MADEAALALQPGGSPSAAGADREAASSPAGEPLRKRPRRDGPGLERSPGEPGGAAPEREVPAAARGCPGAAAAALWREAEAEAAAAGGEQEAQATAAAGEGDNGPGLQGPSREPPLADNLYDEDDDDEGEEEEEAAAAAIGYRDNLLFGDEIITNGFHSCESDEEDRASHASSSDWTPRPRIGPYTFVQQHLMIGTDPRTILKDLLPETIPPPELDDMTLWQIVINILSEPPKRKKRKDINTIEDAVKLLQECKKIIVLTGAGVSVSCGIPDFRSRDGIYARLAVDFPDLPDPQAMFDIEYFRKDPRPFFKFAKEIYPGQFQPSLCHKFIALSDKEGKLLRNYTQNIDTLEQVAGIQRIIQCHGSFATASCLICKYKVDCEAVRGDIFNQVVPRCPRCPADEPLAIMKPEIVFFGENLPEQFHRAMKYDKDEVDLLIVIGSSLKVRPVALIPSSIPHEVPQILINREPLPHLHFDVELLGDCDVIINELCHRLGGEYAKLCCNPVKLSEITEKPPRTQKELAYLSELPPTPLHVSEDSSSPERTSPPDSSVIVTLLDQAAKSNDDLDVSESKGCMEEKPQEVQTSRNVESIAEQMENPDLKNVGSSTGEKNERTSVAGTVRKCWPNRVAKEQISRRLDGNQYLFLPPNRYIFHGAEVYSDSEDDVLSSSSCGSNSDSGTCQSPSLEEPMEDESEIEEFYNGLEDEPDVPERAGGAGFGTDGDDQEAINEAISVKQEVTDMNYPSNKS
Description: Inhibition of SirT1 assessed as increase in p53 expression in human MCF7 cells at 10 uM after 6 hrs by Western blotting. It is filed as cell-based. An outline of the steps: (§1)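 MCF-7 cells grown in DMEM with 10% FCS and gentamycin, seeded at 2 × 10⁵ per well on collagen-coated plates and incubated 42 h at 37 °C in 5% CO2. Compound in DMSO was added for 6 h. Lysis in LDS buffer, protein equalised by BCA, 4–12% bis-tris SDS-PAGE, PVDF blot. Total p53 detected with DO.1, PCNA as loading control, ECL detection. Scored semi-quantitatively against untreated level.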
On the technique in general: In western blotting, separated proteins are transferred to a membrane and probed.

Data set [2] in a line: Solubility of the compound in water by UV spectrophotometry. It is filed as physicochemical. In outline: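 Extinction coefficient from absorbance at 273 nm of a 7-point 2-fold dilution series in acetonitrile; DMSO used first where needed. Coefficient taken from the slope of absorbance against molar concentration. Used to find the actual concentration of a nominal 100 µM aqueous solution made from 40 mM DMSO stock.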

Data set [3] addresses T1, NAD-dependent protein deacetylase sirtuin-1 (Homo sapiens). The data set can be described thus: Inhibition of SirT1 in human ARN8 cells assessed as p53 activation at 5 uM by beta-galactosidase reporter gene assay. It is filed as cell-based. In outline: (§2)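 p53-dependent transcription measured with a beta-galactosidase reporter in ARN8 cells, run in triplicate. Read-out is the ratio of signal in treated cells to DMSO-control cells, given to 2 significant figures; a positive or negative activity call is also recorded.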
A general note: In a reporter assay the amount or activity of a reporter protein is the signal.

The target is the same in data set [4]. Description: Inhibition of SirT1 assessed as increase in p53 expression in human MCF7 cells at 2 uM after 6 hrs by Western blotting. It is filed as cell-based. An outline of the steps: as §1
Data set [5] in a line: Drug metabolism in human H1299 cells after 16 hrs by mass spectrophotometry. It is filed as ADME, cell-based. Particulars: nci-h1299, 16 h.
The nature of data set [6]: Cytotoxicity against human H1299 cells at 30 uM. It is filed as cell-based. Conditions: nci-h1299, 30 µM.
Data set [7] addresses T1, NAD-dependent protein deacetylase sirtuin-1 (Homo sapiens). The data set can be described thus: Inhibition of SirT1 in human ARN8 cells assessed as p53 activation at 10 uM by beta-galactosidase reporter gene assay. It is filed as cell-based. An outline of the steps:
as §2

For data set [8] the target is unchanged. Description: Inhibition of recombinant human SitT1 at 60 uM by Fluor de Lys fluorescence assay. In outline: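 Human recombinant SirT1 deacetylation measured with the Fluor de Lys fluorescence kit at a fixed 60 µM inhibitor. Tested on two separate occasions; percent inhibition reported as a mean weighted to the standard error.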
Data set [9] has the same target. Description: Inhibition of SirT1 assessed as increase in p53 expression in human MCF7 cells at 5 uM after 6 hrs by Western blotting. It is filed as cell-based. An outline of the steps: as §1
Data set [10] addresses T2, NAD-dependent protein deacetylase sirtuin-2 (Homo sapiens, UniProt Q8IXJ6).
T2 sequence (Q8IXJ6 whole entry): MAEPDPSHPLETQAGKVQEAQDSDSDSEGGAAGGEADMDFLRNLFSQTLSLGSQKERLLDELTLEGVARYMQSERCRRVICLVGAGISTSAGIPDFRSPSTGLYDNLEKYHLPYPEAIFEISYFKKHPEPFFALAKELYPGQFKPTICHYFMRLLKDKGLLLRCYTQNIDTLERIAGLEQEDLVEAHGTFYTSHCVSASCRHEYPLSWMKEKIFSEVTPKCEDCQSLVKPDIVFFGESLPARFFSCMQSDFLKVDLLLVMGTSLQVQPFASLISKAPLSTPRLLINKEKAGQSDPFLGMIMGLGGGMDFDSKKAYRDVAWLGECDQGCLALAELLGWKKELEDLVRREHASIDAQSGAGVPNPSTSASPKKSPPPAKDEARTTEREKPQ
The data set can be described thus: Inhibition of recombinant human SitT2 by Fluor de Lys fluorescence assay.

Data set [11] addresses T1, NAD-dependent protein deacetylase sirtuin-1 (Homo sapiens). Description: Inhibition of SirT1 in human ARN8 cells assessed as p53 activation at 20 uM by beta-galactosidase reporter gene assay relative to control. It is filed as cell-based. An outline of the steps:
as §2

The target is the same in data set [12]. The data set can be described thus: Inhibition of SirT1 in human ARN8 cells assessed as p53 activation at 10 uM by beta-galactosidase reporter gene assay relative to control. It is filed as cell-based. An outline of the steps:
as §2

Data set [13] has as its target T3, NAD-dependent protein deacetylase sirtuin-1 (Homo sapiens, UniProt Q96EB6).
T3 sequence (Q96EB6 whole entry): T1 sequence (whole entry)
Description: Inhibition of recombinant human SitT1 by Fluor de Lys fluorescence assay.

Data set [14] deals with T1, NAD-dependent protein deacetylase sirtuin-1 (Homo sapiens). Description: Inhibition of SirT1 in human ARN8 cells assessed as p53 activation at 5 uM by beta-galactosidase reporter gene assay relative to control. It is filed as cell-based. In outline:
as §2

A short description of data set [15]: Cytotoxicity against human H1299 cells at 20 uM. It is filed as cell-based. Particulars: nci-h1299, 20 µM.
Data set [16] can be described thus: Cytotoxicity against human ARN8 cells at 20 uM. Conditions: arn8, 20 µM. It is filed as cell-based.
The target in data set [17] is T1, NAD-dependent protein deacetylase sirtuin-1 (Homo sapiens). The data set can be described thus: Inhibition of SirT1 in human ARN8 cells assessed as p53 activation at 20 uM by beta-galactosidase reporter gene assay. It is filed as cell-based. In outline: as §2

For `CN(C)CCCCC(=O)Nc1ccc(NC(=S)NC(=O)c2ccc(C(C)(C)C)cc2)cc1.Cl`, the inhibition result in data set [1], in data set [3], in data set [4], in [7] and in [9] was “Active” in each case. The molecule also had a solubility in data set [2] of 0.74 µg/mL. Also, in data set [5], the Drug metabolism entry is given as “Active”. Further, the Activity entry in [6] was “Toxic”. In addition, the inhibition in data set [8] was found to be 73.9%.
For `CN(C)CCCCCC(=O)Nc1ccc(NC(=S)NC(=O)c2ccc(C(C)(C)C)cc2)cc1.Cl`, the inhibition result in [1], in data set [4] and in [9] was “Active” throughout. Also, in data set [2], the solubility was > 0.97 µg/mL. Moreover, the pIC50 in data set [10] is 4.67. The inhibition in data set [8] stood at 96.2%.
Turning to `CN(C)CCCCC(=O)Nc1ccc(N(C)C(=S)NC(=O)c2ccc(C(C)(C)C)cc2)cc1`, the inhibition entry in data set [1], in data set [4] and in data set [9] was “inactive” each time. The inhibition in data set [8] was determined as 6.6%.
As to `CCCCc1ccc(C(=O)NC(=S)Nc2ccc(NC(=O)CCCCN(C)C)cc2)cc1.Cl`, the fold change (FC) in [11] was determined as 0.28; in [12] it was 0.93; in [14], 0.91. The inhibition entry in data set [3] and in data set [7] was “inactive” throughout. The results for the pIC50 in data set [10] and in data set [13] were 5.07 and 4.33, respectively. In addition, the Activity entry in data set [15], in data set [6] and in data set [16] was “Toxic” throughout. For the same molecule, the inhibition in data set [8] stood at 56.3%.
As to `CN(C)CCCC(=O)Nc1ccc(NC(=S)NC(=O)c2ccc(C(C)(C)C)cc2)cc1.Cl`, the inhibition result in data set [1] and in [9] was “Active” throughout. This molecule also came in with a solubility in data set [2] of 0.57 µg/mL. Also, the inhibition result in data set [4] was “inactive”. Further, the pIC50 in data set [10] was 4.89; in [13], 4.45. Further, in data set [8], the inhibition is 85.2%.
Consider `CN(C)CCCCCCCC(=O)Nc1ccc(NC(=S)NC(=O)c2ccc(C(C)(C)C)cc2)cc1.Cl`, for which the inhibition result in data set [1], in data set [4] and in [9] was “Active” in each case. For the same molecule, in data set [2], the solubility is > 1.01 µg/mL. Moreover, the pIC50 in [10] is 4.38. The inhibition in [8] was determined as 70.9%.
As to `CC(=O)Nc1ccc(NC(=S)NC(=O)c2ccc(C(C)(C)C)cc2)cc1`, the inhibition entry in [1], in data set [4] and in data set [9] was “Active” in each case. This molecule also yielded a solubility in data set [2] of 0.12 µg/mL (≈ 0.325 µM).
For the molecule `CN(C)CCOCCOCCOCCOCCOCC(=O)Nc1ccc(NC(=S)NC(=O)c2ccc(C(C)(C)C)cc2)cc1.Cl`, the inhibition entry in [1], in data set [4] and in [9] was “inactive” each time. Besides, the solubility in data set [2] is > 1.34 µg/mL. For the same molecule, the pIC50 was < 4.05 in [10] and < 4.22 in data set [13]. Besides, in data set [8], the inhibition amounted to 29.6%.
As for `CN(C)CCCCC(=O)Nc1ccc(NC(=S)NC(=O)c2ccc(Br)cc2)cc1`, the inhibition entry in data set [17], in data set [3] and in [7] was “inactive” each time. In addition, the fold change (FC) in [11] stood at 1.01; in data set [12], 1.1; in data set [14] it was 1. In addition, the pIC50 was 4.26 in [10] and < 4.05 in data set [13]. Further, in data set [8], the inhibition is 13.5%.
